Measured values taken from ChEMBL document CHEMBL4014335, “Activation of Phenyl 4-(2-Oxo-3-alkylimidazolidin-1-yl)benzenesulfonates Prodrugs by CYP1A1 as New Antimitotics Targeting Breast Cancer Cells” (J Med Chem, 2017).

Tests used:
Cytochrome P450 1A1 [1] = target: T1, Cytochrome P450 1A1 (Homo sapiens, UniProt P04798); experiment: Inhibition of human supersomes CYP1A1-mediated 7-ethoxyresorufin conversion to fluorescent resorufin preincubated with 7-ethoxyresorufin for 5 mins followed by addition of NADPH regenerating system measured for 15 mins by EROD assay; type: ADME
T1 sequence (P04798 whole entry): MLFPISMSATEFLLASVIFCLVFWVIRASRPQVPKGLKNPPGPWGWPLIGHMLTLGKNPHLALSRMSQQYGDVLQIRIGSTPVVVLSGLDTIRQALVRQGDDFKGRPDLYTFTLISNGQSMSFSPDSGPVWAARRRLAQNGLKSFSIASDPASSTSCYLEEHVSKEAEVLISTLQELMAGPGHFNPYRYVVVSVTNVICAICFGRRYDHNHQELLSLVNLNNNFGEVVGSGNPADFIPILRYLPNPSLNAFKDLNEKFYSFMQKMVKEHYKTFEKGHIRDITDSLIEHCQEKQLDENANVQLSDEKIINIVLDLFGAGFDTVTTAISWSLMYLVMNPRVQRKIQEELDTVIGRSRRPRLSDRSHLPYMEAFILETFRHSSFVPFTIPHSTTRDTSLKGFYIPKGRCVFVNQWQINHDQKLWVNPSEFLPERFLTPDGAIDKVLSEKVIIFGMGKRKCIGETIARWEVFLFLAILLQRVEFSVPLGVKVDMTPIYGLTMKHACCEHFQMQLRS
Procedure, shortened: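 EROD assay with human CYP1A1 supersomes containing reductase, in potassium phosphate buffer. Drug final 32–31 600 nM and 7-ethoxyresorufin 94–3 000 nM, with 0.35% DMSO, preincubated 5 min at 37 °C. Reaction started with NADPH-regenerating system and 0.15 pmol CYP1A1 in 150 µL. Initial velocity taken from 1–5 min; Vmax and Km from Lineweaver-Burk plot.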

MCF7 [2] = experiment: Antiproliferative activity against human MCF7 cells after 72 hrs by SRB assay; type: functional, cell-based; settings: MCF7, 72 h
Procedure, shortened: (§1)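 SRB antiproliferative assay (modified NCI protocol). Cells seeded per well (SK-BR-3, MDA-MB-231, T47D, HT-1080, HT-1080 CYP1A1 and empty-vector: 3.0 x 10^3; MDA-MB-468: 5.0 x 10^3; MCF7: 7.5 x 10^3), preincubated 24 h. DMSO-solubilized drug added at 0.75 to 1.0 x 10^5 nM, then 72 h. Fixed with cold 10% TCA, stained with 0.1% sulforhodamine B, absorbance read at 530-565 nm. At least two experiments, triplicate cultures.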

[3] = Selectivity ratio of IC50 for ER/PR/HER2 deficient human MDA-MB-231 cells to IC50 for human MCF7 cells; type: functional
Procedure, shortened: (§2)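 Ratio is IC50 in reference line over IC50 in sensitive line. […] Cells in DMEM with 5% calf serum at 37 °C. At least two experiments, triplicate cultures; assay accepted when relative SD < 10%.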

[4] = Selectivity ratio of IC50 for ER/PR/HER2 deficient human MDA-MB-231 cells to IC50 for ER/PR deficient and HER2 expressing human SKBR3 cells; type: functional; procedure, shortened: as §2
HT-1080 [5] = experiment: Selectivity ratio of IC50 for HT1080 cells transfected with pCMV6-AC empty plasmid to IC50 for human HT1080 cells transfected with CYP1A1; type: functional
Procedure, shortened: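 Ratio is IC50 (HT-1080 empty vector) over IC50 (HT-1080 CYP1A1). Both lines stably transfected (pCMV6-AC plasmids) and kept under G418 selection, seeded at 3.0 x 10^3 cells. IC50s from SRB antiproliferative assay.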

[6] = Selectivity ratio of IC50 for human M21 cells to IC50 for human MCF7 cells; type: functional; procedure, shortened: as §2
HT-1080 [7] = experiment: Antiproliferative activity against human wild type HT1080 cells after 72 hrs by SRB assay; type: functional, cell-based; settings: HT-1080, 72 h; procedure, shortened: as §1
[8] = Selectivity ratio of IC50 for human HT-29 cells to IC50 for human MCF7 cells; type: functional; procedure, shortened: as §2
[9] = Selectivity ratio of IC50 for ER/PR/HER2 deficient human MDA-MB-231 cells to IC50 for ER/PR/HER2 deficient human MDA-MB-468 cells; type: functional; procedure, shortened: as §2
HT-1080 [10] = experiment: Antiproliferative activity against human HT1080 cells transfected with CYP1A1 after 72 hrs by SRB assay; type: functional, cell-based; settings: HT-1080, 72 h; procedure, shortened: as §1
[11] = Selectivity ratio of IC50 for ER/PR/HER2 deficient human MDA-MB-231 cells to IC50 for ER/PR/HER2 expressing human T47D cells; type: functional; procedure, shortened: as §2
T47D = experiment: Antiproliferative activity against ER/PR/HER2 expressing human T47D cells after 72 hrs by SRB assay; type: functional, cell-based; procedure, shortened: as §1
MDA-MB-231 = experiment: Antiproliferative activity against ER/PR/HER2 deficient human MDA-MB-231 cells after 72 hrs by SRB assay; type: functional, cell-based; settings: MDA-MB-231, 72 h; procedure, shortened: as §1
HT-1080 [12] = experiment: Antiproliferative activity against human HT1080 cells transfected with pCMV6-AC empty plasmid after 72 hrs by SRB assay; type: functional, cell-based; settings: HT-1080, 72 h; procedure, shortened: as §1
Cytochrome P450 1A1 [13] = target: T1, Cytochrome P450 1A1; experiment: Prodrug activation assessed as time required for human supersomes CYP1A1-mediated 3,4,5-trimethoxyphenyl 4-(2-oxoimidazolidin-1-yl)benzenesulfonate formation after 4 hrs by HPLC-MS analysis; type: ADME; settings: recombinant enzyme
MDA-MB-468 = experiment: Antiproliferative activity against ER/PR/HER2 deficient human MDA-MB-468 cells after 72 hrs by SRB assay; type: functional, cell-based; settings: MDA-MB-468, 72 h; procedure, shortened: as §1
HT-29 = experiment: Antiproliferative activity against human HT-29 cells after 48 hrs by SRB assay; type: functional, cell-based; settings: HT-29, 48 h
Procedure, shortened: (§3)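 SRB assay run as in the NCI screen with slight modifications. Seeding: HT-29 5.0 x 10^3, M21 3.5 x 10^3, MCF7 7.5 x 10^3 cells; cells preincubated 24 h. Drug in DMSO added at 0.75 to 1.0 x 10^5 nM for 48 h. TCA fixation, sulforhodamine B staining, absorbance 530-565 nm. At least two experiments in triplicate; runs accepted only when relative SD < 10%.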

M21 = experiment: Antiproliferative activity against human M21 cells after 48 hrs by SRB assay; type: functional, cell-based; settings: M21, 48 h; procedure, shortened: as §3
SK-BR-3 = experiment: Antiproliferative activity against ER/PR deficient and HER2 expressing human SKBR3 cells after 72 hrs by SRB assay; type: functional, cell-based; settings: SK-BR-3, 72 h; procedure, shortened: as §1
MCF7 [14] = experiment: Antiproliferative activity against human MCF7 cells after 48 hrs by SRB assay; type: functional, cell-based; settings: MCF7, 48 h; procedure, shortened: as §3
Cytochrome P450 1A1 [15] = target: T1, Cytochrome P450 1A1; experiment: Prodrug activation assessed as human supersomes CYP1A1-mediated 3,4,5-trimethoxyphenyl 4-(2-oxoimidazolidin-1-yl)benzenesulfonate formation after 4 hrs by HPLC-MS analysis; type: ADME; settings: recombinant enzyme
Cytochrome P450 1A1 [16] = target: T1, Cytochrome P450 1A1; experiment: Prodrug conversion assessed as human supersomes CYP1A1-mediated 3,5-dimethoxyphenyl 4-(2-oxoimidazolidin-1-yl)benzenesulfonate formation after 4 hrs by HPLC-MS analysis; type: ADME; settings: recombinant enzyme

Row | Ki (Cytochrome P450 1A1 [1]; read-out: Ki) | IC50 (MCF7 [2]) | IC50 (HT-1080 [7]) | IC50 (HT-1080 [10]) | IC50 (T47D) | IC50 (MDA-MB-231) | IC50 (HT-1080 [12]) | Time (Cytochrome P450 1A1 [13]) | IC50 (MDA-MB-468) | IC50 (HT-29) | IC50 (SK-BR-3) | IC50 (MCF7 [14]) | SMILES | Ratio IC50 [3] | Ratio IC50 [4] | Ratio IC50 (HT-1080 [5]) | Ratio IC50 [6] | Ratio IC50 [8] | Ratio IC50 [9] | Ratio IC50 [11] | IC50 (M21) | further results
1 | 240 nM | 18 nM | 6.7 µM | 16 nM | 49 nM | 6 µM | 82 µM | 15 min | 26 nM | 5.6 µM | 5 nM | 49 nM | CCCN1CCN(c2ccc(S(=O)(=O)Oc3cc(OC)c(OC)c(OC)c3)cc2)C1=O | 340 | 1300 | 5100 | 80 | 110 | 240 | 130 | 3.9 µM | Drug metabolism (Cytochrome P450 1A1 [15]): Metabolite_Detected
2 |  | 4 nM | 0.0054 µM | 2.3 nM | 8.7 nM | 0.01 µM | 0.0042 µM |  | 6.5 nM |  | 5.5 nM |  | COc1cc(OC)cc(OS(=O)(=O)c2ccc(N3CCNC3=O)cc2)c1 | 2.5 | 1.8 | 1.8 |  |  | 1.5 | 1.1 |  | Ki (Cytochrome P450 1A1 [1]): Not Active
3 | 490 nM | 35 nM | 29 µM | 31 nM | 240 nM | > 100 µM | 81 µM | 15 min | 160 nM | 36 µM | 52 nM | 19 nM | CCCCN1CCN(c2ccc(S(=O)(=O)Oc3cc(OC)cc(OC)c3)cc2)C1=O | >2900 | >1900 | 2600 | >5300 | 1900 | >630 | >420 | > 100 µM | Drug metabolism (Cytochrome P450 1A1 [16]): Metabolite_Detected; Drug metabolism (Cytochrome P450 1A1 [15]): Metabolite_Notdetected
